In PubChem BioAssay:
Results filed as inconclusive are left out. Activity calls are given as the source filed them.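 How the source made its calls, unless noted: active means viability at or below 27.92% in each of two runs, the all-compound median minus 4 SD; inconclusive means no clear call, values can overlap the other calls; inactive means the rest.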

Columns and labels:
[1] = OD615 S. cerevisiae growth inhibition, permissive medium, pilot counter-assay, permissive growth control for S. cerevisiae lifespan shortening project (AID 705;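 active means growth inhibition above 25% in both replicates, a cutoff set 3 SD above the mean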); details: OD615, 24 h, at 10 µM, stronger effect = higher value
How it was run: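 System: Engineered DeaD yeast | Buffer or medium: SC raffinose/galactose permissive medium | Doses: 10 µM single dose, 0.25% DMSO | Times: 24 h exposure, 30 °C | Measured by: OD615 turbidity read | Read-out: Yeast growth inhibition indicated by reduced 24 h OD615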

[2] = Restrictive medium S. cerevisiae growth inhibition, OD615, pilot screen of yeast lifespan reduction project, restrictive growth control (AID 706;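 active means growth inhibition above a set limit, 3 SD over mean compound inhibition, in both replicates, cut at about 43% in these data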;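 further: modified DeaD lifespan yeast strain shifted to restrictive glucose medium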); details: OD615, 48 h, at 10 µM, stronger effect = higher value
How it was run: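 Assay system: engineered S. cerevisiae DeaD strain; Buffer or medium: CSMM-D glucose medium; Dosing: 10 µM compound, 0.25% DMSO; Times: cell pre-growth 4 h, compound exposure 48 h, 30 °C; Detection: absorbance (optical density) measured at 615 nm.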

[3] = viability gain of MRP-1-high H69AR cells under doxorubicin, pilot screen, MRP-1 activator project, CellTiter-Glo, duplicate (AID 807;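 active means viability increase at or above a cutoff of the median across tested compounds plus 3 SD, cut at about 8.5% in these data, passing the limit was not always enough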;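 further: compound pretreatment 18-22 h then 72 h combined with doxorubicin; 0% = doxorubicin alone and 100% = vehicle without doxorubicin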); details: H69AR viability with doxorubicin, CellTiter-Glo luminescence; at 10 µM; stronger effect = higher value
[4] = growth suppression of beta-catenin knockout HCT116, pilot screen, human colon tumor cells (AID 823;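 active means cell viability at or below a set limit in both duplicate runs, the limit being the all-compound median minus 4 SD, cut at about 23% in these data, passing the limit was not always enough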;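 further: 0% = wells killed by 20 µM Hyamine and 100% = untreated DMSO cell wells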); details: CellTiter-Glo, 60 h, at 10 µM, stronger effect = lower value
[5] = growth suppression of PTEN-deleted HCT116, pilot screen, cell-based, HCT116 clonal line, CellTiter-Glo (AID 824); details: 60 h, at 10 µM, stronger effect = lower value;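 further: 0% = 20 µM Hyamine control and 100% = vehicle cell control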
[6] = inhibitors of the yeast RAM network, pilot screen, dse1pr::URA3 reporter, 5-FOA selection (AID 869;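 active means inhibition over a set limit, the all-compound mean plus 3 SD, in both replicate runs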;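 further: 0% = DMSO wells with no growth and 100% = 10 µM 1-NA-PP1 with full growth; RAM network block rescues cells from 5-FOA so hits raise OD615 growth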); details: S. cerevisiae dse1pr::URA3 5-FOA growth, OD615, 2 d; at 10 µM; stronger effect = higher value; strain carries analog-sensitive mutant Cbk1 kinase
[7] = growth inhibitors of H69AR lung tumor, primary screen, human, duplicate replicates (AID 580;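 active means viability at or under a set limit in both replicates, limit being median viability minus 3 SD, cut at about 48% in these data, passing the limit was not always enough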;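 further: 100% = mean luminescence of untreated wells and 0% = no signal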); details: H69AR lung tumor cells viability, ATP luminescence, 72 h; at 10 µM; stronger effect = lower value
[8] = reversal of MRP1-mediated doxorubicin resistance, pilot screen, H69AR cells, doxorubicin co-treatment (AID 601;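 active means viability loss from added drug above about 55%, and viability with drug at most 40%, in both replicates, limit read from the data, passing the limit was not always enough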); details: CellTiter-Glo, 72 h, at 10 µM; for differential viability (reversal): stronger effect = higher value
[9] = 384-well plate pilot, post-Golgi transport modulator project, inhibition of yeast transport mutant growth (AID 636; in the data active means inhibition above about 31%); details: absorbance 615 nm, about 18 h, stronger effect = higher value
[10] = growth suppression of yeast trafficking mutant, preliminary HTS, modulators of trafficking downstream of Golgi apparatus project, 1536-format plate, OD 615 nm (AID 637; in the data active means inhibition above about 30%); details: yeast transport mutant growth, absorbance 615 nm, 18 h; stronger effect = higher value
[11] = H69AR cells + 2 uM doxorubicin, measured here: viability with 2 uM doxorubicin, stronger effect = lower value
[12] = H69AR cells, compound alone cytotoxicity

Brc1ccc(Oc2nnnn2-c2ccccc2)cc1
inactive: growth inhibition [1] -5.57% | growth inhibition [2] -3.68% | viability increase [3] 0.29% | viability [4] 95.3% | viability [5] 88.9% | inhibition [6] 1.51%

CSc1nnc2c3ccccc3n(Cc3ccccc3)c2n1
31.6%: viability [8, 12]
active: viability [7] 31.6%
inactive: differential viability (reversal) ([8]; H69AR cells + 2 uM doxorubicin) 1.23% | inhibition [9] -2.37% | inhibition [10] 2.54%
30.3%: viability [8, 11]

N#CCCn1cc(C(CC(=O)c2ccc(Br)cc2)C(=O)O)c2ccccc21 (configuration not stated)
inactive: growth inhibition [1] 3.64% | growth inhibition [2] 4.21% | viability increase [3] -3.05% | viability [4] 91.7% | viability [5] 96.4% | inhibition [6] 1.56%

COc1ccc(-c2noc(-c3cc(C)cc(C)c3)n2)cc1OC
inactive: growth inhibition [1] -16.5% | growth inhibition [2] -30.9% | viability increase [3] 4.05% | viability [4] 100% | viability [5] 96.6%

Cc1cc(C)n(-c2nc3ccccc3nc2Nc2ccc3c(c2)OCO3)n1
inactive: growth inhibition [1] -18.7% | growth inhibition [2] 1.25% | viability increase [3] 6.2% | viability [4] 87.7% | viability [5] 81.7%
active: inhibition [6] 6.39%

COC(=O)c1ccc(CSc2ccc3nnc(-c4cccc(F)c4)n3n2)o1
active: growth inhibition [2] 49%
inactive: growth inhibition [1] 6.12% | viability increase [3] -3.24% | viability [4] 87.9% | viability [5] 91.4% | inhibition [6] -0.025%

Cn1c(-n2c(CCCN3C(=O)c4ccccc4C3=O)nc3ccccc3c2=O)nc2ccccc21
inactive: growth inhibition [1] -1.74% | growth inhibition [2] 2.53% | viability increase [3] -3.91% | viability [4] 84.5% | viability [5] 87.2% | inhibition [6] 2.62%

COC(=O)C(F)(F)Sc1c(C)[nH]c2ccccc12
inactive: viability [7] 92.2% | differential viability (reversal) ([8]; H69AR cells + 2 uM doxorubicin) 1.54% | inhibition [9] -2.37% | inhibition [10] -1.43%
92.2%: viability [8, 12]
90.6%: viability [8, 11]

CN(C)c1ccc(CN(C)C2CCCCC2)cc1
inactive: growth inhibition [1] 2.59% | growth inhibition [2] -6.2% | viability increase [3] -1.65% | viability [4] 93.1% | viability [5] 89.7% | inhibition [6] 1.46%

O=C(CSc1nnnn1-c1ccccc1)Nc1nsc(-c2ccc(Cl)cc2)n1
inactive: differential viability (reversal) ([8]; H69AR cells + 2 uM doxorubicin) -0.79% | inhibition [9] 0.39% | inhibition [10] 3.33%
54%: viability [8, 12]
54.8%: viability [8, 11]

O=C(CCS(=O)(=O)c1cccc2nonc12)N1CCN(c2ccc(F)cc2)CC1
inactive: growth inhibition [1] -6.7% | growth inhibition [2] -0.575% | viability increase [3] 0.64% | viability [4] 96.3% | viability [5] 96.2% | inhibition [6] 1.71%

COC(=O)c1c(NC(=O)C2CC2)sc2c1CCCC2
inactive: growth inhibition [1] 4.15% | growth inhibition [2] 17% | viability increase [3] -4.82% | viability [4] 95.1% | viability [5] 81.7% | inhibition [6] 1.37%

CCN1CCN(CC(=O)Nc2cccc(C)c2)C(=O)C1=O
inactive: growth inhibition [1] -9.91% | growth inhibition [2] -0.21% | viability increase [3] -1.01% | viability [4] 99.6% | viability [5] 95.6% | inhibition [6] 1.27%

O=C(c1cc(C2CC2)on1)N1CCN(c2ccc(F)cc2)CC1
inactive: growth inhibition [1] -18.2% | growth inhibition [2] -26.9% | viability increase [3] -1.75% | viability [4] 96.8% | viability [5] 92.4% | inhibition [6] 1.9%

CN1CSC2=C(C#N)C(c3cccc(OCc4ccccc4)c3)CC(=O)N2C1 (configuration not stated)
inactive: growth inhibition [1] -5.43% | growth inhibition [2] 20.4% | viability increase [3] -4.67% | viability [4] 85.7% | viability [5] 88.5% | inhibition [6] 0.785%

COc1ccc(C)cc1NC(=O)CSc1nnc(-c2ccccn2)n1Cc1ccco1
inactive: growth inhibition [1] -2.92% | growth inhibition [2] 7.74% | viability increase [3] -2.4% | viability [4] 95.7% | viability [5] 88.2% | inhibition [6] 1%

CCCCOc1ccccc1C1NC(=O)NC(C)=C1C(=O)OCCOC (configuration not stated)
inactive: growth inhibition [1] -16% | growth inhibition [2] -16.6% | viability increase [3] -2.89% | viability [4] 92.9% | viability [5] 88.1% | inhibition [6] 2.28%

O=C1c2ccccc2C(Nc2ccc(S(=O)(=O)N3CCOCC3)cc2)N1c1cccnc1 (configuration not stated)
inactive: growth inhibition [1] -3.45% | growth inhibition [2] -1.27% | viability increase [3] -0.92% | viability [4] 102% | viability [5] 97% | inhibition [6] -0.33%

CCCc1nnc(NC(=O)c2ccncc2)s1
inactive: growth inhibition [1] -5.46% | growth inhibition [2] -3.19% | viability increase [3] 0.44% | viability [4] 103% | viability [5] 99.1% | inhibition [6] 1.42%

CCOC(=O)c1[nH]c(C)c(C(=O)N2CCOCC2)c1C
inactive: growth inhibition [1] -6.62% | growth inhibition [2] -4.17% | viability increase [3] -0.92% | viability [4] 109% | viability [5] 104% | inhibition [6] 3.29%

Cc1c(S(=O)(=O)N2CCc3ccccc3C2)c(=O)n(C)c(=O)n1C
inactive: growth inhibition [1] -14.9% | growth inhibition [2] -10.4% | viability increase [3] -0.16% | viability [4] 103% | viability [5] 97.9% | inhibition [6] 2.17%

Cc1noc(/C=C/N(C)C)c1S(=O)(=O)N1CCCC(C(=O)NCc2cccs2)C1 (configuration not stated)
inactive: growth inhibition [1] 2% | growth inhibition [2] -3.34% | viability [4] 93.2% | viability [5] 88.5% | inhibition [6] 0.21%
active: viability increase [3] 10.6%

O=C(CCS(=O)(=O)c1cccc2nonc12)N1CC(=O)N(CCc2ccccc2)C(=O)C1
inactive: growth inhibition [1] -5.67% | growth inhibition [2] -8.59% | viability increase [3] -3.51% | viability [4] 95.4% | viability [5] 92.3% | inhibition [6] -0.47%

COC(=O)c1ccc(C)c(NC(=O)CN(c2cc(OC)ccc2OC)S(C)(=O)=O)c1
inactive: growth inhibition [1] -8.06% | growth inhibition [2] -3.94% | viability increase [3] -3.03% | viability [4] 75.5% | viability [5] 68.6% | inhibition [6] 0.035%

Cc1cccc(N2CCN(C(=O)c3cc4c(C)nc5ccccc5c4o3)CC2)c1C
inactive: growth inhibition [1] -8.18% | growth inhibition [2] -1.81% | viability increase [3] 4.84% | viability [4] 71.7% | viability [5] 78.2% | inhibition [6] -1.31%

Cc1ccc(-c2nc(CS(=O)CC(=O)NCc3ccc(Cl)cc3)c(C)o2)cc1 (configuration not stated)
inactive: growth inhibition [1] 1.44% | growth inhibition [2] -4.35% | viability increase [3] -2.83% | viability [4] 73.5% | viability [5] 80.2% | inhibition [6] 3.42%

CN(C)c1ccc(-c2noc(C3CCN(S(=O)(=O)c4cccc(Cl)c4)CC3)n2)cc1
inactive: growth inhibition [1] -5.86% | growth inhibition [2] -11.7% | viability increase [3] 3.01% | viability [4] 82.5% | viability [5] 94.2% | inhibition [6] 2.6%

O=C(NCc1ccc2c(c1)OCO2)c1nnc(Cc2ccc(F)cc2)o1
inactive: growth inhibition [1] -1.76% | growth inhibition [2] 9.91% | viability increase [3] 0.87% | viability [4] 105% | viability [5] 97.1% | inhibition [6] 3.56%

Cc1c(C(=O)O)nn(-c2ccccc2)c(=O)c1C#N
inactive: growth inhibition [1] -15.2% | growth inhibition [2] 5.62% | viability increase [3] 0.49% | viability [4] 98.4% | viability [5] 102% | inhibition [6] 1.46%

COC(=O)C1=C(N)N(c2ccc(F)cc2)C2=C(C(=O)CCC2)C1c1ccc2c(c1)OCO2 (configuration not stated)
inactive: growth inhibition [1] -6.41% | growth inhibition [2] -5.16% | viability increase [3] -0.72% | viability [4] 84.9% | viability [5] 86% | inhibition [6] 3.19%

C=CCSc1nnc2c(n1)OC=Nc1ccccc1-2
inactive: growth inhibition [1] -4.68% | growth inhibition [2] 29.7% | viability increase [3] 2.06% | viability [4] 97.9% | viability [5] 101% | inhibition [6] 3.17%

c1ccc(CNc2ncnc3nc[nH]c23)nc1
inactive: growth inhibition [1] -12.5% | growth inhibition [2] -1.55% | viability increase [3] -1.52% | viability [4] 102% | viability [5] 96.3% | inhibition [6] 1.71%

O=S1(=O)C=C(SCCN2CCCCC2)c2ccccc21
inactive: growth inhibition [1] -4.08% | growth inhibition [2] -20.4% | viability increase [3] -7.06% | viability [4] 61.6% | viability [5] 66.9% | inhibition [6] 1.29%

O=C1CCCN1CCCNc1ncnc2c1cnn2-c1ccc(Cl)cc1
inactive: growth inhibition [1] 0.48% | growth inhibition [2] 1.48% | viability increase [3] -0.95% | viability [4] 85% | viability [5] 77% | inhibition [6] 1.3%
